Measured values published in ChEMBL document CHEMBL1140972, “Synthesis and structure-activity relationship of 3-phenylquinoxaline 1,4-di-N-oxide derivatives as antimalarial agents” (Eur J Med Chem, 2008).

Legend:
[1] = system: Plasmodium falciparum; assay: Antimalarial activity after 48 hrs against chloroquine-sensitive Plasmodium falciparum 3D7 by [3H]hypoxanthine uptake; format: functional, organism-based
In short: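 Asynchronous culture (65-75% rings, 0.5% parasitemia, 2.5% final hematocrit) in RPMI 1640 with 0.5% Albumax II, 0.2% glucose, 0.03% L-glutamine and 5 µM hypoxanthine. Triplicate wells with a 3-fold series of 10.0–0.0412 µg/mL; final DMSO ≤0.01%. 37 °C, 5% CO2: 24 h, then 0.2 µCi/well [3H]hypoxanthine for a further 24 h. Frozen, harvested, scintillation-counted. IC50 from curve fit; mean of 2–3 experiments.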

[2] = Selectivity index, ratio of IC50 for human KB cells to IC50 for chloroquine-sensitive Plasmodium falciparum 3D7; format: toxicity, cell-based; conditions: read-out: Ratio IC50
In short: (§1)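 KB IC50 divided by the parasite IC50 (K1 or 3D7). KB cells seeded at 4×10^4 cells/mL in RPMI 1640 with 10% heat-inactivated FCS and grown 24 h. Triplicate dilution series then added for 72 h. AlamarBlue for 2–4 h, fluorescence ex 530/em 585 nm, IC50 by curve fit. Podophyllotoxin as positive control.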

[3] = system: Plasmodium falciparum; assay: Antimalarial activity after 48 hrs against chloroquine-resistant Plasmodium falciparum K1 by [3H]hypoxanthine uptake; format: functional, organism-based
In short: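 Asynchronous P. falciparum K1 culture (65-75% ring stage, 0.5% parasitemia; chloroquine, pyrimethamine, cycloguanil resistant) at 2.5% hematocrit in RPMI 1640 with 0.5% Albumax II, glucose, L-glutamine, 5 µM hypoxanthine. Triplicate 3-fold dilutions 10.0–0.0412 µg/mL, DMSO ≤0.01% final, 37 °C, 5% CO2. [3H]-hypoxanthine (0.2 µCi/well) added at 24 h, incorporation counted after further 24 h. IC50 by curve fit, 2–3 experiments.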

[4] = system: KB; assay: Cytotoxicity against human KB cells after 48 hrs by alamar blue assay; format: cell-based
[5] = Selectivity index, ratio of IC50 for human KB cells to IC50 for chloroquine-resistant Plasmodium falciparum K1; format: toxicity, cell-based; conditions: read-out: Ratio IC50; in short: as §1
[6] = Resistant index, ratio of IC50 for chloroquine-resistant Plasmodium falciparum K1 to IC50 for chloroquine-sensitive Plasmodium falciparum 3D7; format: functional
In short: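 IC50 against K1 divided by IC50 against 3D7 (drug-sensitive NF54 clone). Both from [3H]-hypoxanthine incorporation over 48 h: asynchronous cultures at 0.5% parasitemia, 2.5% hematocrit, 3-fold dilutions 10.0–0.0412 µg/mL in triplicate. Label added at 24 h. Means of 2–3 independent experiments.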

Compound | IC50 [1] | selectivity ratio [2] | IC50 [3] | IC50 [4] | selectivity ratio [5] | Ratio IC50 [6]
Cc1ccc2c(c1)[n+]([O-])c(C#N)c(-c1ccccc1)[n+]2[O-] | 1550 nM | 7.52 | 740 nM | 11600 nM | 15.8 | 0.48
Cc1cc2c(cc1C)[n+]([O-])c(-c1ccc(F)cc1)c(C#N)[n+]2[O-] | 1260 nM | 14.9 | 930 nM | 18800 nM | 20.4 | 0.73
